Each block holds one molecule with its values, some of them ahead of it.
What was measured:
[1] = molecular target: T1, Nuclear receptor subfamily 1 group I member 3 (Mus musculus, UniProt O35627, H213A); assay: Effect on nuclear co-repressor receptor binding to mouse CAR H213A mutant […] at 10 uM by yeast two-hybrid assay; format: cell-based; details: read-out: Activity
Outline: (§1)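 Yeast two-hybrid: yeast expressing wild-type or mutant mouse CAR LBD plus SRC-1 or NCoR, selected on SD medium lacking Leu and Trp. Pooled colonies treated with DMSO or test chemical for 3.5 h. β-Galactosidase normalized to cell density. SRC-1 reference: wild-type + DMSO = 100. NCoR reference: 10 µM androstenol = 100. Mean ± SD, two independent determinations, each in triplicate.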

[2] = molecular target: Nuclear receptor subfamily 1 group I member 3 (Mus musculus, UniProt O35627, T350M); assay: Enhancement of steroid receptor coactivator 1 binding to mouse CAR T350M mutant […] at 10 uM by yeast two-hybrid assay; format: cell-based; outline: as §1
Nuclear receptor subfamily 1 group I member 3 (Mus musculus, UniProt O35627, T350M), sequence (O35627 whole entry T350M): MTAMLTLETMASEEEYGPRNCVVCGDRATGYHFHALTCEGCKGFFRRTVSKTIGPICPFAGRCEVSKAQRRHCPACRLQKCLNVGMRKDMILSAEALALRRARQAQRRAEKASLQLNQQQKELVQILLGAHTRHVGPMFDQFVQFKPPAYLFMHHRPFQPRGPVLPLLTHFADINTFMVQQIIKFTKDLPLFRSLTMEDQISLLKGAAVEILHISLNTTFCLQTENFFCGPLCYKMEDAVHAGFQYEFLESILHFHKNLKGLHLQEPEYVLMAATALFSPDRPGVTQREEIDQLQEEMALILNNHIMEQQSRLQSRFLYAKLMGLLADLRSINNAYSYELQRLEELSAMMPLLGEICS

[3] = molecular target: T2, Nuclear receptor subfamily 1 group I member 3 (Mus musculus, UniProt O35627, S251L); assay: Decrease in mouse CAR S251L mutant activation expressed in HEK293 cells at 1 uM by mammalian one-hybrid assay; format: cell-based; details: read-out: Activity
T2 sequence (O35627 whole entry S251L, the tested form may be a part): as the sequence (O35627 whole entry T350M) above, with S251L, M350T counted along it
Outline: (§2)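 GAL4 DBD fused to mouse CAR LBD (residues 118-358), wild type or point mutant, cotransfected with UASx4-tk-luc reporter and pCMVβ into HEK293 cells. Cells cultured with DMSO (0.1% v/v) or compound (final 1, 2 or 10 µM). Lysed 24 h post-transfection. Luciferase normalized to β-galactosidase, expressed relative to empty GAL4 vector (=1.0). Mean ± SD, three independent experiments.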

[4] = molecular target: T3, Nuclear receptor subfamily 1 group I member 3 (Mus musculus, UniProt O35627, N175A); assay: Decrease in mouse CAR N175A mutant activation expressed in HEK293 cells at 1 uM by mammalian one-hybrid assay; format: cell-based; details: read-out: Activity; outline: as §2
T3 sequence (O35627 whole entry N175A): as the sequence (O35627 whole entry T350M) above, with N175A, M350T counted along it

[5] = molecular target: T4, Nuclear receptor subfamily 1 group I member 3 (Mus musculus, UniProt O35627, F171A); assay: Effect on nuclear co-repressor receptor binding to mouse CAR F171A mutant […] at 1 uM by yeast two-hybrid assay; format: cell-based
T4 sequence (O35627 whole entry F171A, the tested form may be a part): as the sequence (O35627 whole entry T350M) above, with F171A, M350T counted along it
Outline: (§3)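 Yeast expressing wild-type or mutant mouse CAR LBD plus NCoR, selected on SD plates lacking leucine and tryptophan. Pooled colonies treated with DMSO or compound for 3.5 h. β-Galactosidase activity normalized to cell density. Reference is 10 µM androstenol (=100). Mean ± SD of two independent determinations, each in triplicate.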

[6] = molecular target: Nuclear receptor subfamily 1 group I member 3 (Mus musculus, UniProt O35627, F171L); assay: Effect on steroid receptor co-activator 1 binding to mouse CAR F171L mutant […] at 1 uM by yeast two-hybrid assay; format: cell-based; details: read-out: Activity
Nuclear receptor subfamily 1 group I member 3 (Mus musculus, UniProt O35627, F171L), sequence (O35627 whole entry F171L): as the sequence (O35627 whole entry T350M) above, with F171L, M350T counted along it
Outline: as §3, with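 “SRC-1,” for “NCoR,”, “wild-type CAR + SRC-1 with DMSO” for “10 µM androstenol”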

[7] = molecular target: T3, Nuclear receptor subfamily 1 group I member 3; assay: Effect on nuclear co-repressor receptor binding to mouse CAR N175A mutant […] at 1 uM by yeast two-hybrid assay; format: cell-based; details: read-out: Activity; outline: as §3
[8] = molecular target: T5, Nuclear receptor subfamily 1 group I member 3 (Mus musculus, UniProt O35627, I252L); assay: Effect on nuclear co-repressor receptor binding to mouse CAR I252L mutant […] at 1 uM by yeast two-hybrid assay; format: cell-based; details: read-out: Activity; outline: as §3
T5 sequence (O35627 whole entry I252L): as the sequence (O35627 whole entry T350M) above, with I252L, M350T counted along it

[9] = molecular target: T2, Nuclear receptor subfamily 1 group I member 3; assay: Activation of mouse CAR S251L mutant expressed in HEK293 cells at 10 uM by mammalian one-hybrid assay; format: cell-based; details: hek293, 10 µM; outline: as §2
[10] = molecular target: T4, Nuclear receptor subfamily 1 group I member 3; assay: Decrease in nuclear co-repressor receptor binding to mouse CAR F171A mutant […] at 10 uM by yeast two-hybrid assay; format: cell-based; details: read-out: Activity; outline: as §3
[11] = molecular target: T6, mouse CAR (NR1I3), wild type (Mus musculus, UniProt O35627); assay: Decrease in wild type mouse CAR activation expressed in HEK293 cells at 10 uM by mammalian one-hybrid transactivation assay; format: cell-based; details: HEK293 cells expressing wild type mouse CAR, read-out: Activity; outline: as §2
T6 sequence (O35627 whole entry): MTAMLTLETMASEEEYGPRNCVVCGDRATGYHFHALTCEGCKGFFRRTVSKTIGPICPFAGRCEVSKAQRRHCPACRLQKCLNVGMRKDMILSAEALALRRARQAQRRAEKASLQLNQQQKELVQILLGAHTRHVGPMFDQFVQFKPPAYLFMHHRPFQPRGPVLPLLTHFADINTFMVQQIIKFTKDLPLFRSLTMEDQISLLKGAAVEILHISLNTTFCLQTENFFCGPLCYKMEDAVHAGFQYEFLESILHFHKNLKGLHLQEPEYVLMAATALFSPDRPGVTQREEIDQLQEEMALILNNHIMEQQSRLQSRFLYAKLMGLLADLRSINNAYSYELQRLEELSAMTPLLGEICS

[12] = molecular target: Nuclear receptor subfamily 1 group I member 3 (Mus musculus, UniProt O35627, Y336A); details: HEK293, mouse, read-out: Activity
Nuclear receptor subfamily 1 group I member 3 (Mus musculus, UniProt O35627, Y336A), sequence (O35627 whole entry Y336A): as the sequence (O35627 whole entry T350M) above, with Y336A, M350T counted along it

[13] = molecular target: T5, Nuclear receptor subfamily 1 group I member 3; assay: Activation of mouse CAR I252L mutant expressed in HEK293 cells at 2 uM by mammalian one-hybrid assay; format: cell-based; details: hek293, 2 µM
Outline: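 GAL4-DBD fused to mouse CAR LBD (residues 118-358), wild-type or point mutant, cotransfected with UASx4-tk-luc reporter and pCMVβ into HEK293 cells. Cells were exposed to final 1 µM, 2 µM or 10 µM test chemical, or 0.1% v/v DMSO, for 24 h after transfection. Luciferase was normalized to β-galactosidase and set against empty GAL4 vector (=1.0). Mean ± standard deviation, three independent experiments.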

[14] = molecular target: T3, Nuclear receptor subfamily 1 group I member 3; assay: Enhancement of steroid receptor co-activator 1 binding to mouse CAR N175A mutant […] at 2 uM by yeast two-hybrid assay; format: cell-based; outline: as §1
[15] = molecular target: T1, Nuclear receptor subfamily 1 group I member 3; assay: Enhancement of nuclear co-repressor receptor binding to mouse CAR H213A mutant […] at 2 uM by yeast two-hybrid assay; format: cell-based; outline: as §1
[16] = molecular target: T1, Nuclear receptor subfamily 1 group I member 3; assay: Effect on steroid receptor co-activator 1 binding to mouse CAR H213A mutant […] at 2 uM by yeast two-hybrid assay; format: cell-based; details: read-out: Activity; outline: as §1
[17] = molecular target: T5, Nuclear receptor subfamily 1 group I member 3; assay: Enhancement of steroid receptor coactivator 1 binding to mouse CAR I252L mutant […] at 2 uM by yeast two-hybrid assay; format: cell-based; outline: as §1
[18] = molecular target: Nuclear receptor subfamily 1 group I member 3 (Mus musculus, UniProt O35627, T350A); assay: Decrease in steroid receptor coactivator 1 binding to mouse CAR T350A mutant […] at 2 uM by yeast two-hybrid assay; format: cell-based; details: read-out: Activity; outline: as §1
Nuclear receptor subfamily 1 group I member 3 (Mus musculus, UniProt O35627, T350A), sequence (O35627 whole entry T350A): as the sequence (O35627 whole entry T350M) above, with M350A counted along it

[19] = molecular target: T7, Nuclear receptor subfamily 1 group I member 3 (Mus musculus, UniProt O35627, L353A); assay: Decrease in nuclear co-repressor receptor binding to mouse CAR L353A mutant […] at 2 uM by yeast two-hybrid assay; format: cell-based; details: read-out: Activity; outline: as §1
T7 sequence (O35627 whole entry L353A): as the sequence (O35627 whole entry T350M) above, with M350T, L353A counted along it

[20] = molecular target: T7, Nuclear receptor subfamily 1 group I member 3; assay: Effect on steroid receptor coactivator 1 binding to mouse CAR L353A mutant […] at 2 uM by yeast two-hybrid assay; format: cell-based; details: read-out: Activity; outline: as §1

T1 sequence (O35627 whole entry H213A, the tested form may be a part): as the sequence (O35627 whole entry T350M) above, with H213A, M350T counted along it

- activity at 10 µM [1]: < 50%
- Activity [2]: > 50%
Structure (SMILES): COc1ccccc1CC(CC(=O)Cc1ccccc1)OC (stereo not given)

Structure (SMILES): Clc1cnc(Oc2ccc(Oc3ncc(Cl)cc3Cl)cc2)c(Cl)c1
- inhibition at 1 µM [3]: < 50%
- inhibition at 1 µM [4]: < 50%
- Activity [5]: < 50%
- activity at 1 µM [6]: < 50%
- activity at 1 µM [7]: < 50%
- activity at 1 µM [8]: < 50%

Structure (SMILES): C[C@]12CC[C@@H](O)C[C@@H]1CC[C@@H]1[C@@H]2CC[C@]2(C)C=CC[C@@H]12 [ANDROSTENOL]
- Activity [9]: < 50%
- inhibition at 10 µM [10]: ≥ 50%
- inhibition at 10 µM [11]: > 60%
- inhibition at 10 µM [12]: < 50%

- Activity [13]: 50%
- Activity [14]: >= 50%
- Activity [15]: > 150%
- activity at 2 µM [16]: < 50%
- Activity [17]: >= 50%
- inhibition at 2 µM [18]: ≥ 50%
- inhibition at 2 µM [19]: ≥ 50%
- activity at 2 µM [20]: < 50%
Structure (SMILES): Clc1ccccc1C(c1ccccc1)(c1ccccc1)n1ccnc1 [CLOTRIMAZOLE]

— ChEMBL document CHEMBL1152300, “Ligand specificity of constitutive androstane receptor as probed by induced-fit docking and mutagenesis” (J Med Chem, 2008)
